Experimental data as given in publication PMC9530613 (Redox Biology, 2022).

How the values were obtained:
[1] = test system: SH-SY5Y cells; assay: Hydrogen peroxide cytotoxicity, SRB assay; format: cell-based, human; conditions: in the presence of I3MT3
In short: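 SH-SY5Y cells (MEM-F12, 15% FBS, 37 °C, 5% CO2) exposed to 100 μM H2O2 ± test compound ± I3MT3 for 24 h at 37 °C. Fixed with 10% TCA for 1 h at 4 °C, washed, then stained 1 h at room temperature with 0.04% w/v SRB in 1% acetic acid. Washed with 1% acetic acid, dried, dye dissolved in 10 mM Tris base (pH 10.5), A510 read. One-way ANOVA with Tukey test.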

[2] = test system: SH-SY5Y cells; assay: Aβ1-42 amyloid toxicity assay, CCK-8; format: cell-based, human
In short: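 Human neuroblastoma SH-SY5Y cells in MEM-F12 (1:1) with 15% FBS, at 37 °C and 5% CO2, grown to 70% confluence. Monomer-rich Aβ1-42 (HFIP-treated, sonicated) added at 20 μM with or without varying test compound concentrations, ± I3MT3, for 24 h; scrambled Aβ peptide as control. CCK-8 added for 3 h at 37 °C, absorbance at 450 nm. One-way ANOVA with Tukey test.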

[3] = DPPH radical scavenging assay; format: biochemical; conditions: read-out: IC50, DPPH radical scavenging; DPPH 150 μM, 30 min, room temperature
In short: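 Test compound at various concentrations incubated with DPPH (150 μM in 80% ethanol) for 30 min at room temperature. Radical scavenging read as absorbance at 517 nm.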

Compound | exacerbation of H2O2 cytotoxicity, rise over H2O2 alone [1] [%] | effect of 3MST inhibitor on protective effect of sulfanegen against Aβ1-42 toxicity ([2]; Aβ1-42 20 μM + sulfanegen + I3MT3) | exacerbation of Aβ1-42 cytotoxicity, rise over Aβ1-42 alone ([2]; in the presence of I3MT3) [%] | IC50 [3] [µM]
Cc1cc(=O)[nH]c(SCC(=O)c2cccc3ccccc23)n1 [I3MT3] | 20 | completely abolished | 10 | –
O=C1O[C@H]([C@@H](O)CO)C(O)=C1O [ascorbic acid] | – | – | – | 141
